According to ChEMBL document CHEMBL1122328, “Hypolipidemic activity of phthalimide derivatives. 2. N-phenylphthalimide and derivatives” (1983):

Experiments:
Format in all cases: functional
Mus musculus [1] = experiment: Effect on mg of lipid from CF1 male mice after 16 days at a dose of 10 (mg/kg/day)
Method in brief: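 CF1 male mice dosed ip for 16 days at 10–60 (mg/kg)/day; liver taken and 10% homogenate made in 0.25 M sucrose + 0.001 M EDTA; aliquot extracted by Folch and Bligh–Dyer methods, mg lipid weighed, cholesterol measured by Liebermann–Burchard method; n = 6; % of 1% CMC control.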

Mus musculus [2] = experiment: Effect on neutral lipids from CF1 male mice after 16 days at a dose of 10 (mg/kg/day)
Method in brief: (§1)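 Dosing was ip in CF₁ male mice (~25 g) for 16 days, with compound suspended in 1% carboxymethylcellulose. Liver was then taken and homogenised to 10% in 0.25 M sucrose with 0.001 M EDTA. Lipid was extracted from a 2 mL aliquot by the Folch and Bligh–Dyer methods and total mg of lipid was weighed. Cholesterol (Liebermann–Burchard), triglycerides (kit), neutral lipids and phospholipids were then measured; N = 6; reported as % of vehicle control.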

Mus musculus [3] = experiment: In vitro effect on CF1 male mouse on Lipid content after 16 days at a dose of 60 (mg/kg)/day
Mus musculus [4] = species on record: Mus musculus; experiment: In vitro effect on CF1 male mouse on Mitochondrial citrate exchange
Method in brief: (§2)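 In vitro test on 10% CF₁ male mouse liver homogenate (0.25 M sucrose, 0.001 M EDTA) with 2.5 μmol test drug. Assays: acetyl-CoA synthetase and citrate lyase as hydroxamate at 540 nm, 30 min, 37 °C; citrate exchange from [¹⁴C]citrate-loaded mitochondria after 10 min with drug; side-chain oxidation by ¹⁴CO₂ from [26-¹⁴C]cholesterol, 18 h, 37 °C; acetyl-CoA carboxylase by [¹⁴C]bicarbonate fixation after 30 min polymerization then 30 min at 37 °C.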

Mus musculus [5] = species on record: Mus musculus; experiment: In vitro effect on CF1 male mouse on acyltransferase
Mus musculus [6] = experiment: In vitro effect on CF1 male mouse on acyltransferase after 16 days at a dose of 60 (mg/kg)/day
Method in brief: (§3)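 In vivo enzyme study. CF₁ male mice were dosed ip for 16 days in 1% CMC, and liver was homogenised to 10% in 0.25 M sucrose with 0.001 M EDTA. Enzymes assayed: acetyl-CoA synthetase as hydroxamate at 540 nm after 30 min at 37 °C; HMG CoA reductase with [1-¹⁴C]acetate in 9000g supernatant for 60 min at 37 °C; fatty acid synthetase with [2-¹⁴C]malonyl-CoA; acyltransferase with [³H]glycerol 3-phosphate and microsomes for 10 min; phosphatidate phosphohydrolase as released phosphate at 820 nm after 30 min. N = 6; reported as % control.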

Mus musculus [7] = experiment: In vitro effect on CF1 male mouse on phosphatidate phosphohydrolase after 16 days at a dose of 40 (mg/kg)/day
Method in brief: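 CF1 male mice dosed ip daily for 16 days, drug suspended in 1% carboxymethylcellulose; liver taken as 10% homogenate in 0.25 M sucrose + 0.001 M EDTA. Phosphatidate phosphohydrolase measured as inorganic phosphate released from phosphatidic acid after 30 min, developed with ascorbic acid/ammonium molybdate, read at 820 nm. Expressed as % of 1% CMC vehicle control; N = 6.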

Mus musculus [8] = experiment: Effect on triglycerides from CF1 male mice after 16 days at a dose of 10 (mg/kg/day); method in brief: as §1
Mus musculus [9] = experiment: Effect on triglycerides from CF1 male mice after 16 days at a dose of 60 (mg/kg/day); method in brief: as §1
Mus musculus [10] = experiment: Effect on Serum cholesterol levels on CF1 male mice at a dose of 12.5 (mg/kg)/day after 16 days
Method in brief: (§4)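 CF1 male mice (~25 g), drug suspended in 1% carboxymethylcellulose in water, given ip daily for 16 days; n = 6; vehicle control. Tail-vein blood on days 9 and 16, serum cholesterol by modified Liebermann–Burchard reaction; day-14 serum triglyceride by commercial kit; expressed as % control.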

Mus musculus [11] = experiment: Effect on Serum cholesterol levels on CF1 male mice at a dose of 25 (mg/kg)/day after 16 days; method in brief: as §4
Mus musculus [12] = experiment: Effect on Serum cholesterol levels on Hyperlipidemic induced mice After 14 days dosing.
Method in brief: (§5)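 Mice fed atherogenic diet for 2 weeks to raise serum lipids, then given drug at 20 (mg/kg)/day ip for a further 2 weeks; serum cholesterol and triglyceride measured after the diet and after 14 days dosing; n = 6; compared with 1% CMC and diet-only controls; % control.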

Mus musculus [13] = species on record: Mus musculus; experiment: Effect on Serum triglceride levels on Hyperlipidemic induced mice After 2-week diet; method in brief: as §5
Mus musculus [14] = experiment: Effect on Serum triglceride levels on Hyperlipidemic induced mice After 14 days dosing.; method in brief: as §5
Mus musculus [15] = experiment: In vitro effect on CF1 male mouse on Ac-CoA synthetase after 16 days at a dose of 20 (mg/kg)/day; method in brief: as §3
Mus musculus [16] = experiment: In vitro effect on CF1 male mouse on Ac-CoA synthetase after 16 days at a dose of 40 (mg/kg)/day; method in brief: as §3
Mus musculus [17] = experiment: In vitro effect on CF1 male mouse on Ac-CoA synthetase after 16 days at a dose of 60 (mg/kg)/day; method in brief: as §3
Mus musculus [18] = species on record: Mus musculus; experiment: In vitro effect on CF1 male mouse on Citrate lyase; method in brief: as §2
Mus musculus [19] = experiment: In vitro effect on CF1 male mouse on Fatty acid synthetase after 16 days at a dose of 40 (mg/kg)/day; method in brief: as §3
Mus musculus [20] = experiment: In vitro effect on CF1 male mouse on HMGCoA reductase after 16 days at a dose of 10 (mg/kg)/day; method in brief: as §3
Rattus norvegicus [21] = experiment: Effect on low density cholesterol Holtzman rats after 14 days administration
Method in brief: (§6)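 Holtzman male rats (~400 g) given drug at 20 (mg/kg)/day for 14 days; on day 14 blood taken from the abdominal aorta and serum separated by centrifugation at 3500 rpm; lipid and protein content of the lipoprotein fractions measured.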

Rattus norvegicus [22] = experiment: Effect on neutral lipids Holtzman rats after 14 days administration
Rattus norvegicus [23] = experiment: Effect on very low density Triglycerides Holtzman rats after 14 days administration
Method in brief: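 Holtzman male rats (~400 g) received drug at 20 (mg/kg)/day for 14 days. On day 14, blood was collected from the abdominal aorta and serum was separated by centrifugation at 3500 rpm. Lipid content of the lipoprotein fractions was then determined.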

Rattus norvegicus [24] = experiment: Effect on Chylomicrons of Phospholipids Holtzman rats after 14 days administration; method in brief: as §6
Rattus norvegicus [25] = experiment: Effect on Chylomicrons of neutral lipids Holtzman rats after 14 days administration; method in brief: as §6
Rattus norvegicus [26] = experiment: Effect on Serum cholesterol levels on Holtzman rats at a dose of 30 (mg/kg)/day after 16 days
Method in brief: (§7)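 Holtzman male rats (~200 g) dosed orally by intubation needle daily for 16 days, drug suspended in 1% carboxymethylcellulose; n = 6; vehicle control. Tail-vein serum cholesterol on days 9 and 16 by modified Liebermann–Burchard reaction; day-14 serum triglyceride by commercial kit; % control.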

Rattus norvegicus [27] = experiment: Effect on Serum triglceride levels on Holtzman rats at a dose of 20 (mg/kg)/day after 14 days; method in brief: as §7
Rattus norvegicus [28] = experiment: Effect on high density Protein Holtzman rats after 14 days administration; method in brief: as §6
Rattus norvegicus [29] = experiment: Effect on high density cholesterol Holtzman rats after 14 days administration; method in brief: as §6
Rattus norvegicus [30] = experiment: Effect on low density Triglycerides Holtzman rats after 14 days administration; method in brief: as §6
Rattus norvegicus [31] = experiment: Effect on low density Protein Holtzman rats after 14 days administration; method in brief: as §6
Mus musculus [32] = experiment: Effect on mg of lipid from CF1 male mice after 16 days at a dose of 60 (mg/kg/day); method in brief: as §1

Molecule CC(=O)c1ccccc1N1C(=O)c2ccccc2C1=O has a Control (Mus musculus [1]) of 84%, a Control (Mus musculus [2]) of 36% and a Control (Mus musculus [3]) of 80%. For the same molecule, the Control (Mus musculus [4]) was 76%, the Control (Mus musculus [5]) was 54% and the Control (Mus musculus [6]) was 45%. It also gave a Control (Mus musculus [7]) of 54%, a Control (Mus musculus [8]) of 46% and a Control (Mus musculus [9]) of 100%. It also gave a Control (Mus musculus [10]) of 43%, a Control (Mus musculus [11]) of 38% and a Control (Mus musculus [12]) of 118%. It also gave a Control (Mus musculus [13]) of 131%, a Control (Mus musculus [14]) of 86% and a Control (Mus musculus [15]) of 46%. For the same molecule, the Control (Mus musculus [16]) was 59%, the Control (Mus musculus [17]) was 86% and the Control (Mus musculus [18]) was 62%. The Control (Mus musculus [19]) was 94%, the Control (Mus musculus [20]) was 98% and the Control (Rattus norvegicus [21]) was 57%. For the same molecule, the Control (Rattus norvegicus [22]) was 55%, the Control (Rattus norvegicus [23]) was 46% and the Control (Rattus norvegicus [24]) was 171%. It also gave a Control (Rattus norvegicus [25]) of 50%, a Control (Rattus norvegicus [26]) of 64% and a Control (Rattus norvegicus [27]) of 61%. It also gave a Control (Rattus norvegicus [28]) of 80%, a Control (Rattus norvegicus [29]) of 52% and a Control (Rattus norvegicus [30]) of 52%. The Control (Rattus norvegicus [31]) was 95% and the Control (Mus musculus [32]) was 80%.
